From ChEMBL document CHEMBL1121966, “(2R*,3S*)-1-[125I]Iodo-2,3-bis(4-hydroxyphenyl)pentane ([125I]iodonorhexestrol) and (2R*,3S*)-1-[77Br]Bromo-2,3-bis(4-hydroxyphenyl)pentane ([77Br]bromonorhexestrol), two gamma-emitting estrogens that show receptor-mediated uptake by target tissues in vivo” (1982)

Tests used:
[1] = species on record: Rattus norvegicus; assay: Percent injected dose per gram lung at 1 hr; format: functional
In short: (§1)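 Immature (25 day) female Sprague-Dawley rats (ca. 50 g) were dosed iv (jugular or tail vein) in ethanol plus 0.9% NaCl/rat serum (1:1). Doses were 2 μCi of [125I]iodonorhexestrol (≤15 pmol/dose), or 2 μCi each of [77Br]bromonorhexestrol (≤1.25 pmol/dose) and 16α-[125I]iodoestradiol (2 pmol/dose). Rats were killed at 1, 3 or 6 h; blood and tissues were weighed and γ-counted. Thyroid weight assumed 0.005 g/100 g body weight. Mean ± SD.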

[2] = Spleen/blood distribution ratio was determined immature female rats at 1 hr; format: functional; in short: as §1
[3] = species on record: Rattus norvegicus; assay: Percent injected dose per gram Ovaries at 1 hr; format: functional
In short: (§2)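 Immature (25-day, ca. 50 g) Sprague-Dawley female rats received an iv injection (jugular or tail vein) of HPLC-purified tracer in ethanol plus 0.9% NaCl/rat serum 1:1. Doses were 2 μCi [125I]iodo tracer (≤15 pmol), or 2 μCi [77Br]bromo tracer (≤1.25 pmol) with 2 μCi 16α-[125I]iodoestradiol. Animals were killed at 1 h; blood and tissues were weighed and γ-counted. Blocking: coinjected unlabeled estradiol, 9 μg (iodo) or 18 μg (bromo). Mean ± SD.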

[4] = species on record: Rattus norvegicus; assay: Percent injected dose per gram Uterus at 1 hr with unlabeled estradiol.; format: functional; in short: as §2
[5] = Liver/blood distribution ratio was determined in immature female rats at 1 hr with unlabeled estradiol; format: functional; in short: as §2
[6] = Muscle/blood distribution ratio was determined immature female rats at 1 hr with unlabeled estradiol; format: functional; in short: as §2
[7] = Tissue/blood distribution ratio was measured in immature female rats at 1h, unlabeled estradiol (18 microg) coinjected; format: functional
In short: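 Immature female rats given iv [77Br]bromonorhexestrol with 16α-[125I]iodoestradiol (2 μCi each) plus 18 μg unlabeled estradiol coinjected; killed at 1 h. Tissue and blood were weighed and counted, and tissue-to-blood radioactivity ratios were computed; 5 animals, mean ± SD.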

[8] = Esophagus/blood distribution ratio was determined in immature female rats at 1 hr; format: functional; in short: as §2
[9] = species on record: Rattus norvegicus; assay: Percent injected dose per gram lung at 1 hr with unlabeled estradiol; format: functional
In short: (§3)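 Same iv biodistribution in immature female rats, killed at 1 h, with unlabeled estradiol coinjected to block receptor uptake: 9 μg with [125I]iodonorhexestrol (3 rats), 18 μg with the [77Br]bromonorhexestrol/16α-[125I]iodoestradiol pair (5 rats). Tissue and blood radioactivity were counted as % injected dose/g and tissue-to-blood ratio.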

[10] = Solvolytic stability of compound was measured relative to p-hydroxyphenethyl bromide; format: functional, Rattus norvegicus
[11] = species on record: Rattus norvegicus; assay: Percent injected dose per gram esophagus at 1 hr; format: functional; in short: as §2
[12] = species on record: Rattus norvegicus; assay: Percent injected dose per gram blood at 1 hr with unlabeled estradiol; format: functional; in short: as §2
[13] = Uterus/blood distribution of compound was measured in immature female rats at 1 hr with unlabeled estradiol; format: functional; in short: as §3
[14] = Lung/blood distribution ratio was determined in immature female rats at 1 hr with unlabeled estradiol; format: functional; in short: as §2
[15] = Thyroid/blood distribution ratio was determined in immature female rats at 1 hr; format: functional; in short: as §1
[16] = Spleen/blood distribution ratio was determined in immature female rats at 1 hr with unlabeled estradiol; format: functional
[17] = Thyroid/blood distribution ratio was determined in immature female rats at 1 hr with unlabeled estradiol; format: functional; in short: as §3
[18] = species on record: Rattus norvegicus; assay: Percent injected dose per gram spleen at 1 hr with unlabeled estradiol; format: functional; in short: as §3
[19] = Ovary/blood distribution ratio was determined in immature female rats at 1 hr; format: functional; in short: as §2
[20] = Lung/blood distribution ratio was determined in immature female rats at 1 hr; format: functional; in short: as §2
[21] = species on record: Rattus norvegicus; assay: Percent injected dose per gram Uterus at 1 hr; format: functional; in short: as §2
[22] = species on record: Rattus norvegicus; assay: Percent injected dose per gram kidney at 1 hr with unlabeled estradiol; format: functional; in short: as §2
[23] = species on record: Rattus norvegicus; assay: Percent injected dose per gram Ovaries at 1 hr with unlabeled estradiol; format: functional; in short: as §2
[24] = species on record: Rattus norvegicus; assay: Percent injected dose per gram liver at 1 hr; format: functional; in short: as §1
[25] = Liver/blood distribution ratio was determined in immature female rats at 1 hr; format: functional; in short: as §2
[26] = Tissue/blood distribution ratio was measured in immature female rats at 1 hr; format: functional; in short: as §1
[27] = Uterus/blood distribution ratio was measured in immature female rats at 1 hr; format: functional; in short: as §1
[28] = Ovary/blood distribution ratio was determined in immature female rats at 1 hr with unlabeled estradiol; format: functional; in short: as §2
[29] = species on record: Rattus norvegicus; assay: Percent injected dose per gram Muscle at 1 hr with unlabeled estradiol; format: functional; in short: as §2
[30] = species on record: Rattus norvegicus; assay: Percent injected dose per gram thyroid at 1 hr; format: functional, Thyroid gland; in short: as §1
[31] = species on record: Rattus norvegicus; assay: Percent injected dose per gram kidney at 1 hr; format: functional; in short: as §2
[32] = species on record: Rattus norvegicus; assay: Percent injected dose per gram liver at 1 hr with unlabeled estradiol; format: functional; in short: as §3
[33] = species on record: Rattus norvegicus; assay: Percent injected dose per gram thyroid at 1 hr with unlabeled estradiol; format: functional, Thyroid gland; in short: as §3
[34] = Esophagus/blood distribution ratio was determined in immature female rats at 1 hr with unlabeled estradiol; format: functional; in short: as §2
[35] = species on record: Rattus norvegicus; assay: Percent injected dose per gram Muscle at 1 hr; format: functional; in short: as §2
[36] = Kidney/blood distribution ratio was determined in immature female rats at 1 hr; format: functional; in short: as §2
[37] = Kidney/blood distribution ratio was determined in immature female rats at 1 hr with unlabeled estradiol; format: functional; in short: as §2
[38] = species on record: Rattus norvegicus; assay: Percent injected dose per gram esophagus at 1 hr with unlabeled estradiol; format: functional; in short: as §2
[39] = species on record: Rattus norvegicus; assay: Percent injected dose per gram blood at 1 hr; format: functional; in short: as §2
[40] = species on record: Rattus norvegicus; assay: Percent injected dose per gram spleen at 1 hr; format: functional; in short: as §1

SMILES: CC[C@H](c1ccc(O)cc1)[C@@H](CI)c1ccc(O)cc1
- Injected dose [1]: 1.4%
- Ratio [2]: 0.9
- Injected dose [3]: 4.8%
- Injected dose [4]: 4.9%
- Ratio [5]: 1.6
- Ratio [6]: 1.9
- Ratio [7]: 1
- Ratio [8]: 6.3
- Injected dose [9]: 1.8%
- 1/krel [10]: 0.71
- Injected dose [11]: 8.3%
- Injected dose [12]: 1.5%
- Ratio [13]: 3.3
- Ratio [14]: 1.2
- Ratio [15]: 494.8
- Ratio [16]: 0.9
- Ratio [17]: 278.4
- Injected dose [18]: 1.3%
- Ratio [19]: 3.7
- Ratio [20]: 1.1
- Injected dose [21]: 15.7%
- Injected dose [22]: 1.9%
- Injected dose [23]: 4.9%
- Injected dose [24]: 2%
- Ratio [25]: 1
- Ratio [26]: 1
- Ratio [27]: 11.3
- Ratio [28]: 3.2
- Injected dose [29]: 2.7%
- Injected dose [30]: 619%
- Injected dose [31]: 1.8%
- Injected dose [32]: 2.5%
- Injected dose [33]: 474.5%
- Ratio [34]: 3.6
- Injected dose [35]: 1.6%
- Ratio [36]: 1.4
- Ratio [37]: 1.2
- Injected dose [38]: 5.4%
- Injected dose [39]: 1.3%
- Injected dose [40]: 1.2%
